Values after ≈ are worked out from the molar mass of the structure shown.
Assays:
Micrococcus luteus = assay: Minimum inhibitory concentration against Micrococcus luteus ATCC 8340; type: functional
Outline: (§1)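 Agar dilution per NCCLS in BB2 agar + 1% Isovitalex + 7.5% sheep blood + menadione, compound added to melted medium at 50 °C. About 10⁴ CFU/spot from diluted overnight cultures, multipoint-inoculated.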

Staphylococcus aureus [1] = assay: Minimum inhibitory concentration against Staphylococcus aureus 887; type: functional; outline: as §1
[2] = molecular target: DNA gyrase (Escherichia coli) (UniProt P0AES6+P0AES4)
Neisseria meningitidis = assay: Minimum inhibitory concentration against Neisseria meningitides 69480; type: functional; outline: as §1
Streptococcus pyogenes = assay: Minimum inhibitory concentration against Streptococcus pyogenes b15; conditions: Streptococcus pyogenes; read-out: MIC
Staphylococcus aureus [3] = assay: Minimum inhibitory concentration against Staphylococcus aureus Smith; type: functional; conditions: Staphylococcus aureus; read-out: MIC
Outline: (§2)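 NCCLS agar dilution on Mueller–Hinton agar, compound incorporated into melted medium at 50 °C. Inoculum about 10⁴ CFU/spot from diluted overnight cultures, multipoint-applied.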

Staphylococcus aureus [4] = assay: Minimum inhibitory concentration against Staphylococcus aureus ATCC 25923; type: functional; conditions: Staphylococcus aureus, ATCC 25923; read-out: MIC; outline: as §2

Row | MIC (Micrococcus luteus) [µg/mL] | MIC (Staphylococcus aureus [1]) [µg/mL] | MNEC [2] [µg/mL] | MIC (Neisseria meningitidis) [µg/mL] | MIC (Streptococcus pyogenes) [µg/mL] | MIC (Staphylococcus aureus [3]) [µg/mL] | MIC (Staphylococcus aureus [4]) [µg/mL] | Structure (SMILES)
1 | > 64 | > 64 | 1 |  |  |  |  | COC(=O)[C@@H]1CSCc2c(O)cc(O)c(C)c2C(=O)OC[C@H](N)C(=O)N1
2 | > 128 |  | > 100 |  |  |  |  | COC(=O)[C@@H]1CSCc2ccc(O)c(C)c2C(=O)OCC(NC(=O)OC(C)(C)C)C(=O)N1 (stereo not given in full)
3 | 8 (≈ 13.4 µM) | > 64 | 0.05 | 64 (≈ 107 µM) | 32 (≈ 53.5 µM) |  |  | COC(=O)[C@@H]1CSCc2c(O)cc(O)c(C)c2C(=O)OCC(NC(=O)[C@@H]2C(O)CCN2C(=O)OC(C)(C)C)C(=O)N1 (stereo not given in full)
4 | 16 (≈ 43.3 µM) |  | 0.25 | 32 (≈ 86.6 µM) |  |  |  | COC(=O)[C@@H]1CSCc2c(O)cc(O)c(C)c2C(=O)OCCC(=O)N1
5 |  |  | 0.01 |  |  |  |  | COc1cc(O)c2c(c1C)C(=O)O[C@H](CO)CC/C(S)=N/[C@H](c1nc(C)no1)CSC2
6 | 64 (≈ 161 µM) | > 64 | 4 | 64 (≈ 161 µM) | > 64 |  |  | COC(=O)[C@@H]1CSCc2c(O)cc(OC)c(C)c2C(=O)OC[C@@H](C)C(=O)N1
7 | 128 (≈ 214 µM) | > 64 | 1 |  |  |  |  | COC(=O)[C@@H]1CSCc2c(O)cc(O)c(C)c2C(=O)OCC(NC(=O)[C@H]2C(O)CCN2C(=O)OC(C)(C)C)C(=O)N1 (stereo not given in full)
8 | 16 (≈ 40.3 µM) | 16 (≈ 40.3 µM) | 0.4 | 8 (≈ 20.1 µM) | 16 (≈ 40.3 µM) |  |  | COC(=O)[C@@H]1CSCc2c(O)cc(OC)c(C)c2C(=O)OC[C@H](C)C(=O)N1
9 |  |  | > 1 |  |  |  |  | COC(=O)[C@@H]1CSCc2c(O)cc(OC)c(C)c2C(=O)OCCCCCCCC/C(S)=N/1
10 |  |  | 0.5 |  |  | 16 (≈ 36.2 µM) | 32 (≈ 72.5 µM) | COC(=O)[C@@H]1CSCc2c(O)cc(OC)c(C)c2C(=O)OCCCCC/C(S)=N/1
11 | 16 (≈ 33.1 µM) | > 64 | 0.1 | 4 (≈ 8.27 µM) | 16 (≈ 33.1 µM) |  |  | COc1cc(O)c2c(c1C)C(=O)OC[C@H](NC(=O)OC(C)(C)C)C(=O)N[C@H](C(N)=O)CSC2
12 | 128 (≈ 264 µM) |  | 10 | 128 (≈ 264 µM) |  |  |  | COC(=O)[C@@H]1CSCc2c(O)cc(O)c(C)c2C(=O)OC[C@H](NC(=O)OC(C)(C)C)C(=O)N1
13 | > 128 |  | > 1 |  |  |  |  | COC(=O)[C@@H]1CSCc2c(O)cccc2C(=O)OCC(NC(=O)OC(C)(C)C)C(=O)N1 (stereo not given in full)
14 |  |  | 0.002 |  |  |  |  | COc1cc(O)c2c(c1C)C(=O)CCCCC/C(S)=N/[C@H](c1nc(CNC(C)C)no1)CSC2.Cl
15 | 128 (≈ 300 µM) | > 64 | 0.4 | 32 (≈ 75 µM) | > 64 |  |  | COC(=O)[C@@H]1CSCc2c(O)cc(O)c(C)c2C(=O)OC[C@H](NC(C)=O)C(=O)N1
16 |  |  | 2 |  |  | 32 (≈ 75.2 µM) | > 64 | COC(=O)[C@@H]1CSCc2c(O)cc(OC)c(C)c2C(=O)OCCCCCC(=O)N1
17 |  |  | 2 |  |  | > 64 | > 64 | COC(=O)c1c(C)c(OC)cc(O)c1CSC[C@H](NC(C)=O)C(=O)OC
18 | > 128 |  | > 1 | 128 (≈ 257 µM) |  |  |  | COC(=O)[C@@H]1CSCc2c(OC)cc(O)c(C)c2C(=O)OCC(NC(=O)OC(C)(C)C)C(=O)N1 (stereo not given in full)
19 | 64 (≈ 118 µM) |  | 0.4 | 32 (≈ 59.1 µM) |  |  |  | COC(=O)[C@@H]1CSCc2c(O)cccc2C(=O)OCC(NC(=O)[C@H](CO)NC(=O)OC(C)(C)C)C(=O)N1 (stereo not given in full)
20 |  |  | > 1 |  |  |  |  | COC(=O)[C@@H]1CSCc2cccc(C)c2C(=O)OCC(NC(=O)OC(C)(C)C)C(=O)N1 (stereo not given in full)
21 | 128 (≈ 264 µM) |  | 1 | 32 (≈ 66 µM) |  |  |  | COC(=O)[C@@H]1CSCc2c(O)cc(O)c(C)c2C(=O)OC[C@@H](NC(=O)OC(C)(C)C)C(=O)N1
22 |  |  | 0.4 |  |  | 2 (≈ 4.84 µM) | 4 (≈ 9.67 µM) | COC(=O)[C@@H]1CSCc2c(O)cc(OC)c(C)c2C(=O)OCCC/C(S)=N/1

Row | MIC (Micrococcus luteus) [µg/mL] | MIC (Staphylococcus aureus [1]) [µg/mL] | MNEC [2] [µg/mL] | MIC (Neisseria meningitidis) [µg/mL] | MIC (Streptococcus pyogenes) [µg/mL] | MIC (Staphylococcus aureus [3]) [µg/mL] | MIC (Staphylococcus aureus [4]) [µg/mL] | Structure (SMILES)
23 | 64 (≈ 136 µM) | > 64 | 2.5 | 64 (≈ 136 µM) | 64 (≈ 136 µM) |  |  | COc1cc(O)c2c(c1C)C(=O)OC[C@H](NC(=O)OC(C)(C)C)C(=O)N[C@H](CO)CSC2
24 |  |  | 2 |  |  | 32 (≈ 80.5 µM) | 64 (≈ 161 µM) | COC(=O)[C@@H]1CSCc2c(O)cc(OC)c(C)c2C(=O)OCCCC(=O)N1
25 |  |  | > 1 |  |  |  |  | COC(=O)[C@@H]1CSCc2ccccc2C(=O)OCC(NC(=O)OC(C)(C)C)C(=O)N1 (stereo not given in full)
26 |  |  | > 1 |  |  | > 64 | > 64 | COC(=O)[C@@H]1CSCc2c(O)cc(OC)c(C)c2C(=O)OCCCCCCC(=O)N1
27 |  |  | > 1 |  |  |  |  | COC(=O)[C@@H]1CSCc2c(O)cc(OC)c(C)c2C(=O)OCCCCCCCCC(=O)N1
28 | 32 (≈ 68.3 µM) |  | 1 |  |  |  |  | COC(=O)[C@@H]1CSCc2c(O)ccc(C)c2C(=O)OCC(NC(=O)OC(C)(C)C)C(=O)N1 (stereo not given in full)
29 |  |  | 0.01 |  |  |  |  | COc1cc(O)c2c(c1C)C(=O)O[C@H](CO)C/C(S)=N/[C@H](c1nc(C)no1)CSC2
30 | 8 (≈ 15.3 µM) | 16 (≈ 30.6 µM) | 0.1 | 4 (≈ 7.64 µM) | 16 (≈ 30.6 µM) |  |  | C=CCNC(=O)[C@@H]1CSCc2c(O)cc(OC)c(C)c2C(=O)OC[C@H](NC(=O)OC(C)(C)C)C(=O)N1
31 | > 64 | > 64 | 10 |  | > 64 |  |  | COc1cc(O)c2c(c1C)C(=O)OC[C@H](NC(=O)OC(C)(C)C)C(=O)N[C@H](C(=O)O)CSC2
32 | 32 (≈ 75 µM) |  | 1 |  |  |  |  | Cc1c(O)cc(O)c2c1C(=O)OCC(NC(=O)OC(C)(C)C)C(=O)NCCSC2 (stereo not given)
33 | 128 (≈ 272 µM) |  | 0.5 | 128 (≈ 272 µM) |  |  |  | COC(=O)[C@@H]1CSCc2c(O)cc(O)cc2C(=O)OCC(NC(=O)OC(C)(C)C)C(=O)N1 (stereo not given in full)
34 |  |  | 0.004 |  |  |  |  | COc1cc(O)c2c(c1C)C(=O)OCCC/C(S)=N/[C@H](c1nc(C)no1)CSC2
35 | 16 (≈ 35.1 µM) | > 64 | 0.2 |  | > 64 |  |  | COC(=O)[C@@H]1CSCc2c(O)cc(O)c(C)c2C(=O)OCC(NC(=O)CCO)C(=O)N1 (stereo not given in full)
36 |  |  | 0.5 |  |  | 16 (≈ 35.1 µM) | 16 (≈ 35.1 µM) | COC(=O)[C@@H]1CSCc2c(O)cc(OC)c(C)c2C(=O)OCCCCCC/C(S)=N/1
37 | > 128 |  | > 100 | > 128 |  |  |  | COC(=O)[C@@H]1CSCc2c(N)cccc2C(=O)OCC(NC(=O)[C@H](CO)NC(=O)OC(C)(C)C)C(=O)N1 (stereo not given in full)
38 |  |  | 0.2 |  |  | > 64 | > 64 | COC(=O)[C@@H]1CSCc2c(O)cc(OC)c(C)c2C(=O)OC/C(S)=N/1
39 | > 128 |  | 20 |  |  |  |  | Cc1c(O)cc(O)c2c1C(=O)OCCC(=O)NCCSC2
40 | 128 (≈ 264 µM) |  | 4 | 128 (≈ 264 µM) |  |  |  | COC(=O)[C@H]1CSCc2c(O)cc(O)c(C)c2C(=O)OC[C@H](NC(=O)OC(C)(C)C)C(=O)N1
41 | 64 (≈ 110 µM) | > 64 | 2.5 |  | > 64 |  |  | COC(=O)[C@@H]1CSCc2c(O)cc(O)c(C)c2C(=O)OC[C@H](NC(=O)[C@@H]2CCCN2C(=O)OC(C)(C)C)C(=O)N1
42 |  |  | 0.2 |  |  | 8 (≈ 19.9 µM) | 16 (≈ 39.8 µM) | COC(=O)c1c(C)c(OC)cc(O)c1CSC[C@H](/N=C(/C)S)C(=O)OC
43 |  |  | > 1 |  |  | > 64 | > 64 | COC(=O)[C@@H]1CSCc2c(O)cc(OC)c(C)c2C(=O)OCC(=O)N1

From ChEMBL document CHEMBL1149101, “New antibacterial agents derived from the DNA gyrase inhibitor cyclothialidine” (J Med Chem, 2004)
